Measured values from ChEMBL document CHEMBL1806370, “Development of novel naphthalimide derivatives and their evaluation as potential melanoma therapeutics” (Eur J Med Chem, 2011).

Experiments:
[1] = Cytotoxicity against human A375-S2 cells after 72 hrs by MTS assay; assay type: functional, cell-based; settings: A375-S2, 72 h
Procedure, shortened: (§1)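 Cells in DMEM with 10% FBS at 37 °C and 5% CO2 were plated at 5×10^3 per well and grown 24 h. They were then exposed 24 or 72 h to 0.5, 1, 5, 10, 25 and 50 µM, with final DMSO 0.5% and DMSO controls. MTS/PMS was added for 4 h at 37 °C. A492 was read with the medium blank subtracted and expressed as % of control. IC50 was taken from three independent experiments (mean ± S.E.).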

[2] = Cytotoxicity against human SK-MEL-37 cells after 72 hrs by MTS assay; assay type: functional, cell-based; procedure, shortened: as §1
[3] = tested on: UACC-903; test: Induction of apoptosis in human UACC-903 cells assessed as non-viable cells at 1 uM after 24 hrs using annexin-V-PE/7-AAD double staining by flow cytometry; assay type: functional
Procedure, shortened: (§2)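 UACC 903 cells were exposed 24 h at 37 °C to 1, 5 or 25 µM, with DMSO as control. Cells were harvested, washed twice in cold PBS and resuspended at 1×10^6 cells/mL in binding buffer. They were stained with 7-AAD plus PE Annexin V for 20 min at room temperature in the dark and run by flow cytometry within 1 h. Gating: double-negative live, 7-AAD+ dead, Annexin V+/7-AAD− early apoptotic. Three separate experiments.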

[4] = tested on: Mus musculus; test: Systemic toxicity in Swiss Webster mouse assessed as reduction in body weight at 10 mg/kg, ip administered daily for 28 days; design: scale not given: the % may be the effect or the level left; settings: in vivo, 672 h
[5] = tested on: UACC-903; test: Induction of apoptosis in human UACC-903 cells assessed as non-viable cells at 25 uM after 24 hrs using annexin-V-PE/7-AAD double staining by flow cytometry; assay type: functional; procedure, shortened: as §2
[6] = tested on: UACC-903; test: Induction of apoptosis in human UACC-903 cells assessed as viable cells at 1 uM after 24 hrs using annexin-V-PE/7-AAD double staining by flow cytometry; assay type: functional; settings: UACC-903, 24 h, read-out: Activity; procedure, shortened: as §2
[7] = tested on: 1205Lu; test: Cytotoxicity against human 1205 Lu cells assessed as decrease in cell viability after 24 hrs by MTS assay; assay type: functional, cell-based; procedure, shortened: as §1
[8] = tested on: UACC-903; test: Induction of apoptosis in human UACC-903 cells assessed as early apoptotic cells at 1 uM after 24 hrs using annexin-V-PE/7-AAD double staining by flow cytometry; assay type: functional; procedure, shortened: as §2
[9] = tested on: UACC-903; test: Induction of apoptosis in human UACC-903 cells assessed as early apoptotic cells at 25 uM after 24 hrs using annexin-V-PE/7-AAD double staining by flow cytometry; assay type: functional; procedure, shortened: as §2
[10] = Cytotoxicity against human A375-S2 cells after 24 hrs by MTS assay; assay type: functional, cell-based; settings: A375-S2, 24 h; procedure, shortened: as §1
[11] = tested on: UACC-903; test: Induction of apoptosis in human UACC-903 cells assessed as early apoptotic cells at 5 uM after 24 hrs using annexin-V-PE/7-AAD double staining by flow cytometry; assay type: functional; procedure, shortened: as §2
[12] = tested on: UACC-903; test: Induction of apoptosis in human UACC-903 cells assessed as viable cells at 25 uM after 24 hrs using annexin-V-PE/7-AAD double staining by flow cytometry; assay type: functional; settings: UACC-903, 24 h, read-out: Activity; procedure, shortened: as §2
[13] = tested on: UACC-903; test: Induction of apoptosis in human UACC-903 cells assessed as late apoptotic cells at 1 uM after 24 hrs using annexin-V-PE/7-AAD double staining by flow cytometry; assay type: functional; procedure, shortened: as §2
[14] = tested on: UACC-903; test: Antitumor activity against human UACC-903 cells xenografted in athymic Harlan Sprague-Dawley nude mouse assessed as reduction in tumor growth at 9.5 to 10.6 mg/kg, ip administered thrice per week for 24 days measured after 21 days; assay type: functional; settings: dose mg/kg 9.5-10.6; route intraperitoneal
Procedure, shortened: (§3)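 Female athymic nude mice, 4–6 weeks old, received 5×10^6 UACC 903 cells s.c. in DMEM/10% FBS above both rib cages. After six days they were randomized at 5 mice/group, 2 tumors/mouse. Dosing was i.p. Mon/Wed/Fri, with one arm dosed daily; controls got DMSO vehicle. Tumor dimensions (calipers, mm³) and body weight were recorded three times weekly.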

[15] = tested on: UACC-903; test: Induction of apoptosis in human UACC-903 cells assessed as viable cells at 5 uM after 24 hrs using annexin-V-PE/7-AAD double staining by flow cytometry; assay type: functional; settings: UACC-903, 24 h, read-out: Activity; procedure, shortened: as §2
[16] = tested on: UACC-903; test: Cytotoxicity against human UACC-903 cells assessed as decrease in cell viability after 72 hrs by MTS assay; assay type: functional, cell-based; procedure, shortened: as §1
[17] = tested on: SK-MEL-37 (Homo sapiens); test: Cytotoxicity against human SK-MEL-37 cells assessed as decrease in cell viability after 72 hrs by MTS assay
[18] = tested on: A375-S2; test: Cytotoxicity against human A375-S2 cells assessed as decrease in cell viability after 72 hrs by MTS assay; assay type: functional, cell-based; procedure, shortened: as §1
[19] = tested on: Mus musculus; test: Systemic toxicity in Swiss Webster mouse assessed as mortality at 15 mg/kg, ip administered every day for 28 days; assay type: organism-based; design: dose 15 mg/kg, route intraperitoneal; settings: in vivo, 672 h
Procedure, shortened: (§4)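 Swiss Webster mice, n = 4 per group, dosed i.p. once daily for 28 days at 5, 7.5, 10 or 15 mg/kg body weight. Body weight recorded twice per week; deaths noted over the dosing period.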

[20] = tested on: UACC-903; test: Induction of apoptosis in human UACC-903 cells assessed as non-viable cells at 5 uM after 24 hrs using annexin-V-PE/7-AAD double staining by flow cytometry; assay type: functional; procedure, shortened: as §2
[21] = tested on: Mus musculus; test: Systemic toxicity in Swiss Webster mouse assessed as weight loss at 10 mg/kg, ip administered every day for 28 days; assay type: organism-based; design: dose 10 mg/kg, route intraperitoneal; settings: in vivo, 672 h; procedure, shortened: as §4
[22] = tested on: Mus musculus; test: Systemic toxicity in athymic Harlan Sprague-Dawley nude mouse xenografted with human UACC-903 cells assessed as mortality at 10 mg/kg, ip administered daily for 28 days; assay type: organism-based; design: dose 10 mg/kg, route intraperitoneal; settings: in vivo, 672 h
[23] = tested on: UACC-903; test: Cytotoxicity against human UACC-903 cells after 72 hrs by MTS assay; assay type: functional, cell-based; settings: UACC-903, 72 h; procedure, shortened: as §1
[24] = tested on: UACC-903; test: Induction of apoptosis in human UACC-903 cells assessed as late apoptotic cells at 25 uM after 24 hrs using annexin-V-PE/7-AAD double staining by flow cytometry; assay type: functional; procedure, shortened: as §2
[25] = tested on: UACC-903; test: Cytotoxicity against human UACC-903 cells assessed as decrease in cell viability after 24 hrs by MTS assay; assay type: functional, cell-based; procedure, shortened: as §1
[26] = Cytotoxicity against human SK-MEL-37 cells after 24 hrs by MTS assay; assay type: functional, cell-based; procedure, shortened: as §1
[27] = Cytotoxicity against human 1205 Lu cells after 72 hrs by MTS assay; assay type: functional, cell-based; procedure, shortened: as §1
[28] = tested on: UACC-903; test: Cytotoxicity against human UACC-903 cells after 24 hrs by MTS assay; assay type: functional, cell-based; settings: UACC-903, 24 h; procedure, shortened: as §1
[29] = tested on: 1205Lu; test: Cytotoxicity against human 1205 Lu cells assessed as decrease in cell viability after 72 hrs by MTS assay; assay type: functional, cell-based; procedure, shortened: as §1
[30] = tested on: UACC-903; test: Induction of apoptosis in human UACC-903 cells assessed as increase in apoptotic cells after 24 hrs using annexin-V-PE/7-AAD double staining by flow cytometry; assay type: functional, cell-based; procedure, shortened: as §2
[31] = tested on: Mus musculus; test: Systemic toxicity in Swiss Webster mouse assessed as mortality at 10 mg/kg, ip administered every day for 28 days; assay type: organism-based; design: dose 10 mg/kg, route intraperitoneal; settings: in vivo, 672 h; procedure, shortened: as §4
[32] = tested on: A375-S2; test: Cytotoxicity against human A375-S2 cells assessed as decrease in cell viability after 24 hrs by MTS assay; assay type: functional, cell-based; procedure, shortened: as §1
[33] = tested on: Mus musculus; test: Systemic toxicity in athymic Harlan Sprague-Dawley nude mouse xenografted with human UACC-903 cells assessed as reduction in body weight at 9.5 to 10.6 mg/kg, ip administered thrice a week for 24 days; assay type: organism-based; design: dose 9.5-10.6 mg/kg, route intraperitoneal; settings: in vivo, 576 h; procedure, shortened: as §3
[34] = tested on: SK-MEL-37 (Homo sapiens); test: Cytotoxicity against human SK-MEL-37 cells assessed as decrease in cell viability after 24 hrs by MTS assay
[35] = tested on: UACC-903; test: Induction of apoptosis in human UACC-903 cells assessed as late apoptotic cells at 5 uM after 24 hrs using annexin-V-PE/7-AAD double staining by flow cytometry; assay type: functional; procedure, shortened: as §2
[36] = Cytotoxicity against human 1205 Lu cells after 24 hrs by MTS assay; assay type: functional, cell-based; procedure, shortened: as §1
[37] = tested on: Mus musculus; test: Systemic toxicity in athymic Harlan Sprague-Dawley nude mouse xenografted with human UACC-903 cells assessed as reduction in body weight at 8.5 to 10 mg/kg, ip administered thrice a week for 24 days; assay type: organism-based; design: dose 8.5-10 mg/kg, route intraperitoneal; settings: in vivo, 576 h; procedure, shortened: as §3
[38] = tested on: UACC-903; test: Antitumor activity against human UACC-903 cells xenografted in athymic Harlan Sprague-Dawley nude mouse assessed as reduction in tumor growth at 8.5 to 10 mg/kg, ip administered thrice per week for 24 days measured after 21 days; assay type: functional; settings: dose mg/kg 8.5-10; route intraperitoneal; procedure, shortened: as §3
[39] = tested on: UACC-903; test: Antitumor activity against human UACC-903 cells xenografted in athymic Harlan Sprague-Dawley nude mouse assessed as reduction in tumor growth at 8.5 to 10 mg/kg, ip administered daily for 24 days measured after 21 days; assay type: functional; settings: dose mg/kg 8.5-10; route intraperitoneal; procedure, shortened: as §3

Row | SMILES | IC50 [1] [µM] | IC50 [2] [µM] | Activity [3] [%] | Activity [5] [%] | viability at 1 µM [6] [%] | Activity [7] | Activity [8] [%] | Activity [9] [%] | IC50 [10] [µM] | Activity [11] [%] | viability at 25 µM [12] [%] | Activity [13] [%] | viability at 5 µM [15] [%] | Activity [16] | Activity [17] | Activity [18] | Activity [19] | Activity [20] [%] | Activity [21] | IC50 [23] [µM] | also measured
1 | N=C(N)SCCN1C(=O)c2cccc3cc([N+](=O)[O-])cc(c23)C1=O | 9.48 | 15 | 0.56 | 0.32 | 76.9 | Dose-dependent effect | 20.1 | 40.2 | 18.4 | 25.1 | 47.2 | 2.41 | 70.4 | Dose-dependent effect | Dose-dependent effect | Dose-dependent effect | Toxic | 0.43 | Non-toxic | 6.95 | Activity [4]: 10%; growth inhibition (GI) [14]: 20%; Activity [22]: Non-toxic; Activity [24]: 12.3%; Activity [25]: Dose-dependent effect; IC50 [26]: 23.4 µM; IC50 [27]: 16.4 µM; IC50 [28]: 14.7 µM; Activity [29]: Dose-dependent effect; Activity [30]: Dose-dependent effect; Activity [31]: Non-toxic; Activity [32]: Dose-dependent effect; Activity [33]: Non-toxic; Activity [34]: Dose-dependent effect; Activity [35]: 3.99%; IC50 [36]: 39.5 µM
2 | O=C1c2cccc3cccc(c23)C(=O)N1CCN=C=S | 5.05 | 2.2 | 6.41 | 5.59 | 76.3 | Dose-dependent effect | 12.4 | 22.1 | 7.93 | 19.4 | 64.3 | 4.96 | 69.3 | Dose-dependent effect | Dose-dependent effect | Dose-dependent effect | Toxic | 3.41 | Non-toxic | 8.04 | Activity [37]: Non-toxic; growth inhibition (GI) [38]: 30%; Activity [24]: 7.98%; Activity [25]: Dose-dependent effect; IC50 [26]: 5.93 µM; IC50 [27]: 6.04 µM; IC50 [28]: 11.3 µM; Activity [29]: Dose-dependent effect; Activity [30]: Dose-dependent effect; Activity [31]: Non-toxic; Activity [32]: Dose-dependent effect; Activity [34]: Dose-dependent effect; Activity [35]: 7.96%; growth inhibition (GI) [39]: 50%; IC50 [36]: 9.41 µM
